Activity calls are given as the source filed them. The calls are words filed in the database; no cut-off is given here.
How the values were obtained:
PLC-PRF-5 [1] = experiment: Induction of cell cycle arrest in human PLC/PRF/5 cells assessed as accumulation at G2 phase at 1 uM incubated for 24 hrs by PI staining based flow cytometric analysis (reference value: 18.05%); type: functional
PLC-PRF-5 [2] = experiment: Induction of apoptosis in human PLC/PRF/5 cells assessed as late apoptotic cells at 0.5 uM incubated for 24 hrs by annexin V staining based cell counting method (reference value: 4.81%); type: functional
PLC-PRF-5 [3] = experiment: Induction of apoptosis in human PLC/PRF/5 cells assessed as shrunken chromatin at 0.25 to 1 uM incubated for 24 hrs by Hoechst 33258 dye based fluorescence microscopic method; type: functional, cell-based
Procedure, shortened: (§1)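 About 2 × 10^4 cells per well were plated overnight and treated 24 h with 0, 0.25, 0.5 or 1 µM compound. Cells were fixed in 4% paraformaldehyde for 30 min at room temperature, stained with 20 µg/mL Hoechst 33258 for 20 min at 37 °C, and imaged by fluorescence microscopy.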

RPMI-8226 = experiment: Antiproliferative activity against human RPMI8226 cells incubated for 72 hrs by CCK8 cells; type: functional, cell-based; details: RPMI-8226, 72 h
Procedure, shortened: (§2)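 CCK-8 proliferation assay. 10,000 cells per well were preincubated 24 h at 37 °C with 5% CO2, then given compound dissolved in DMSO and incubated 72 h. CCK-8 was added for 4 h and absorbance read at 450 nm. IC50 was taken from dose-response curves as mean ± SEM of at least three independent experiments, with paclitaxel as positive control. HepG2 and L-O2 were grown in DMEM/10% FBS; A549 and RPMI-8226 in RPMI 1640/10% FBS.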

HepG2 [4] = experiment: Induction of cell cycle arrest in human HepG2 cells assessed as accumulation at G1 phase at 1 uM incubated for 24 hrs by PI staining based flow cytometric analysis (reference value: 37.06%); type: functional
HepG2 [5] = experiment: Induction of apoptosis in human HepG2 cells assessed as late apoptotic cells at 0.25 uM incubated for 24 hrs by annexin V staining based cell counting method (reference value: 5.65%); type: functional
PLC-PRF-5 [6] = experiment: Induction of cell cycle arrest in human PLC/PRF/5 cells assessed as accumulation at G2 phase at 0.5 uM incubated for 24 hrs by PI staining based flow cytometric analysis (reference value: 18.05%); type: functional
[7] = Toxicity in nude mouse xenografted with human PLC/PRF/5 cells assessed as change in body weight at 10 mg/kg, iv administrated once every 3 days for 4 weeks; type: organism-based; details: in vivo
Procedure, shortened: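 Nude mice were inoculated subcutaneously in the right forelimb with 2 × 10⁷ PLC/PRF/5 cells in 0.2 mL saline. At about 120 mm³, mice were randomized into 3 groups of 6. Dosing was i.v. once every three days for 4 weeks, with vehicle 10% N-methylpyrrolidone/12% Tween-80/78% saline. Body weight was recorded daily.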

PLC-PRF-5 [8] = experiment: Induction of apoptosis in human PLC/PRF/5 cells assessed as necrotic cells at 0.5 uM incubated for 24 hrs by annexin V staining based cell counting method (reference value: 0.59%); type: functional
A549 = experiment: Antiproliferative activity against human A549 cells incubated for 72 hrs by CCK8 cells; type: functional, cell-based; details: A549, 72 h; procedure, shortened: as §2
PLC-PRF-5 [9] = experiment: Induction of cell cycle arrest in human PLC/PRF/5 cells assessed as accumulation at S phase at 1 uM incubated for 24 hrs by PI staining based flow cytometric analysis (reference value: 42.03%); type: functional
HepG2 [10] = experiment: Induction of apoptosis in human HepG2 cells assessed as upregulation of cleaved caspase 3 protein expression level incubated for 24 hrs by Western blot analysis; type: functional, cell-based
Procedure, shortened: (§3)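 Cells were treated 24 h in DMEM with 0, 0.25, 0.5, 1.0 or 1.25 µM compound. Adherent and floating cells were lysed in RIPA on ice and protein measured by BCA. Equal protein was run on 7.5–12.5% SDS-PAGE and transferred to PVDF. Membranes were blocked in 5% milk/PBST, incubated with primary antibody overnight at 4 °C, and detected by ECL.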

PLC-PRF-5 [11] = experiment: Induction of cell cycle arrest in human PLC/PRF/5 cells assessed as accumulation at G1 phase at 1 uM incubated for 24 hrs by PI staining based flow cytometric analysis (reference value: 34.78%); type: functional
PLC-PRF-5 [12] = experiment: Induction of cell cycle arrest in human PLC/PRF/5 cells assessed as accumulation at S phase at 0.25 uM incubated for 24 hrs by PI staining based flow cytometric analysis (reference value: 42.03%); type: functional
HepG2 [13] = experiment: Induction of apoptosis in human HepG2 cells assessed as live cells at 0.5 uM incubated for 24 hrs by annexin V staining based cell counting method (reference value: 87.35%); type: functional
PLC-PRF-5 [14] = experiment: Inhibition of colony formation in human PLC/PRF/5 cells at 0.5 uM incubated for 10 days by crystal violet staining based microscopic method relative to control; type: functional; details: PLC-PRF-5, 240 h
Procedure, shortened: (§4)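 Five hundred cells plated per 30 mm dish and left 12 h. Medium with compound was added (0, 0.1, 0.5, 1 µM) or DMSO as negative control, and cells grew 10 days. Colonies were fixed in methanol 15 min, stained with 0.1% crystal violet 15 min, photographed and counted. Colony size was checked by microscope. Relative colony number is mean ± SD of ≥3 independent experiments.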

HepG2 [15] = experiment: Induction of apoptosis in human HepG2 cells assessed as shrunken chromatin at 0.25 to 1 uM incubated for 24 hrs by Hoechst 33258 dye based fluorescence microscopic method; type: functional, cell-based; procedure, shortened: as §1
HepG2 [16] = experiment: Inhibition of colony formation in human HepG2 cells at 0.1 to 1 uM incubated for 10 days by crystal violet staining based microscopic method; type: functional, cell-based; procedure, shortened: as §4
PLC-PRF-5 [17] = experiment: Induction of apoptosis in human PLC/PRF/5 cells assessed as necrotic cells at 0.25 uM incubated for 24 hrs by annexin V staining based cell counting method (reference value: 0.59%); type: functional
HepG2 [18] = experiment: Induction of cell cycle arrest in human HepG2 cells assessed as accumulation at G1 phase at 0.5 uM incubated for 24 hrs by PI staining based flow cytometric analysis (reference value: 37.06%); type: functional
PLC-PRF-5 [19] = experiment: Induction of ROS generation in human PLC/PRF/5 cells at 1 uM by DCFH-DA staining-based flow cytometric analysis relative to control; type: functional
Procedure, shortened: (§5)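 Cells were treated with 0, 0.25, 0.5 or 1 µM compound, stained with 10 µM DCFH-DA for 20 min at 37 °C, washed three times, resuspended in PBS and read by flow cytometry. Data are mean ± SD of three independent experiments.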

L02 = experiment: Cytotoxicity against human LO2 cells incubated for 72 hrs by CCK8 cells; type: cell-based; details: L02, 72 h; procedure, shortened: as §2
HepG2 [20] = experiment: Induction of apoptosis in human HepG2 cells assessed as upregulation of cleaved PARP protein expression level incubated for 24 hrs by Western blot analysis; type: functional, cell-based; procedure, shortened: as §3
PLC-PRF-5 [21] = experiment: Induction of apoptosis in human PLC/PRF/5 cells assessed as live cells at 1 uM incubated for 24 hrs by annexin V staining based cell counting method (reference value: 88.95%); type: functional
HepG2 [22] = experiment: Induction of apoptosis in human HepG2 cells assessed as necrotic cells at 1 uM incubated for 24 hrs by annexin V staining based cell counting method (reference value: 3.40%); type: functional
HepG2 [23] = experiment: Induction of ROS generation in human HepG2 cells at 1 uM by DCFH-DA staining-based flow cytometric analysis relative to control; type: functional; procedure, shortened: as §5

C=C1C(=O)[C@]23[C@H](OC(=O)/C=C/c4ccc(OC)cc4)[C@H]1CC[C@H]2[C@@]12CO[C@]3(O)[C@@H](O)[C@@H]1C(C)(C)CC[C@@H]2O
Activity (PLC-PRF-5 [1]): 6.11% | Activity (PLC-PRF-5 [2]): 18.84% | Activity (PLC-PRF-5 [3]): Active | IC50 (RPMI-8226): 8.56 µM | Activity (HepG2 [4]): 42.33% | Activity (HepG2 [5]): 5.7% | Activity (PLC-PRF-5 [6]): 13.58% | Activity [7]: Non-Toxic | Activity (PLC-PRF-5 [8]): 0.82% | IC50 (A549): 12 µM | Activity (PLC-PRF-5 [9]): 43.13% | Activity (HepG2 [10]): Dose-dependent effect | Activity (PLC-PRF-5 [11]): 45.41% | Activity (PLC-PRF-5 [12]): 46.59% | Activity (HepG2 [13]): 77.75% | inhibition at 0.5 µM (PLC-PRF-5 [14]): 100% | Activity (HepG2 [15]): Active | inhibition (HepG2 [16]): Active | Activity (PLC-PRF-5 [17]): 0.91% | Activity (HepG2 [18]): 39.07% | fold change (FC) (PLC-PRF-5 [19]): 3 | IC50 (L02): 1.47 µM | Activity (HepG2 [20]): Dose-dependent effect | Activity (PLC-PRF-5 [21]): 33.5% | Activity (HepG2 [22]): 4.1% | fold change (FC) (HepG2 [23]): 3

— ChEMBL document CHEMBL4364265, “Oridonin derivatives as potential anticancer drug candidates triggering apoptosis through mitochondrial pathway in the liver cancer cells” (Eur J Med Chem, 2019)
